M5 PAM: positive allosteric modulators of human muscarinic M5 receptor; 360,000 tested, 0.3% active; P08912; activation, % at 3 µM; AID 624038; CHO-K1 hM5, Fluo-8 calcium, ACh EC20 PAM; 0% = ACh EC20, 100% = ACh EC100;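 active = activation above the run cutoff, the mean activation of all test compounds plus 3 SD, cut at about 18% in these data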
Target sequence (P08912 whole entry, looked up): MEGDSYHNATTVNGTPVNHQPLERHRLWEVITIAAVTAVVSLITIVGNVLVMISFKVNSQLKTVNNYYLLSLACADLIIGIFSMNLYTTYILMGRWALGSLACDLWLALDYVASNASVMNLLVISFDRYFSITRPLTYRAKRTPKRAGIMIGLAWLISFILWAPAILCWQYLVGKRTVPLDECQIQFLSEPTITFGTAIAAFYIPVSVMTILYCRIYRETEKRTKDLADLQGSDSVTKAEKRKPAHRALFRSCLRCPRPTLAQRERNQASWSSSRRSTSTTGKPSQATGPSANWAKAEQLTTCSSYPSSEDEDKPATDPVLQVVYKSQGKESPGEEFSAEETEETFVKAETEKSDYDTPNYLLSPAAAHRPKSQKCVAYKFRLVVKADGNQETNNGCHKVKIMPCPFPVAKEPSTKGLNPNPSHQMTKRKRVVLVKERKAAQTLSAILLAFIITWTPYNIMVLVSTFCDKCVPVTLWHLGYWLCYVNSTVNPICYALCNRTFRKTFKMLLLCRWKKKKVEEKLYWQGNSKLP
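Assay system: CHO-K1 hM5 cells / Incubation: Fluo-8 loading 80 min at 37 °C plus 30 min room temperature / Technique: Fluo-8 calcium dye fluorescence, kinetic read / Repeats: single replicate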
M5 antag: blocks acetylcholine activation of human M5 receptor; P08912; CHO-hM5 cells, Fluo-8 calcium fluorescence, ACh EC80; inhibition, % at 3 µM; 360,000 tested, 0.59% active; AID 624040;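 active = inhibition above a per-plate cutoff, the mean of that plate's test compounds plus 3 SD, cut at about 27% in these data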
CHRM1 PAM: positive allosteric modulators of human M1 muscarinic receptor; activation, % at 3 µM; 360,000 tested, 0.088% active; P11229; CHO-K1 hM1, Fluo-8 calcium fluorescence, ACh EC20; 0% = ACh EC20, 100% = maximal ACh; in the data active = activation above about 19%, passing the limit was not always enough
CHRM5 agonist: CHRM5 agonism in calcium assay; P08912; CHO-K1 hM5 cells, Fluo-8 calcium fluorescence; 0% DMSO wells, 100% maximal acetylcholine response; activation, % at 3 µM; 360,000 tested, 0.19% active; AID 624037;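 active = activation above the run's mean over test compounds plus 3 SD, cut at about 23% in these data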;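 note: signal is peak over basal fluorescence ratio across the kinetic read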
M1 antag: human CHRM1 antagonism; inhibition, % at 3 µM; P11229; CHO-K1 hM1, Fluo-8 calcium fluorescence, ACh EC80 antagonist; 360,000 tested, 1.3% active;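 active = percent inhibition above its own plate's cutoff, namely the mean of that plate's compound wells plus 3 SD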;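 note: peak over basal fluorescence ratio during 140 s after agonist addition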
CHRM1 agonist: human M1 muscarinic receptor agonism; CHO-K1 hM1, Fluo-8 calcium fluorescence, agonist mode; 0% DMSO, 100% acetylcholine EC100; activation, % at 3 µM; 360,000 tested, 0.33% active;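 active = activation above the run's mean compound activation plus 3 SD, cut at about 16% in these data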;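 note: peak over basal fluorescence ratio within a 140 s kinetic read after compound addition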
Of the large screens only hits and unclear results are named; the others gave an inactive call. This is a sample that favours compounds with a hit; in the whole collection about 2% have one here.

COc1ccc(-c2cc(CNC(=O)CCl)on2)cc1	M5 PAM 19
CC(C)Oc1cc(F)ccc1-c1cc(C(=O)Nc2cccc(C(F)(F)F)c2)[nH]n1	M1 antag 35
COc1cccc(NC(=O)C2(C)CCN2C(=O)CC2CC2)c1 (centres undefined)	none
COc1cc(OC)c(NC(=O)CCNC(=O)Cn2cnc3ccccc3c2=O)cc1Cl	CHRM1 PAM 26
CCOC(=O)C1(Cc2ccc(OC)cc2)CCN(C(=O)CN2CCCCC2=O)CC1	M5 antag 28
Cc1[nH]n(-c2ccccc2)c(=O)c1C(=O)c1ccccc1	M5 PAM 21
O=C(c1ccc2nc[nH]c2c1)N1CCN(c2ncc(C(F)(F)F)cc2Cl)CC1	CHRM1 PAM 25.6
CN1CCN(CCCNC(=O)C2CCN(c3nnc(-n4cccc4)s3)CC2)CC1	none
Fc1ccccc1-c1csc(=Nc2cccnc2)n1CCCn1ccnc1	M1 antag 30
Cc1[nH]c2ccccc2c1C(=O)C(=O)NCCOc1ccccc1	none
Cc1ccc(-n2c(C)cc(/C=C3\NC(=O)NC3=O)c2C)c(C)c1	M1 antag 32
COc1ccc(N2C[C@H](CSC)[C@@H](CC(=O)Nc3ccccc3)C2=O)cc1	none
CCCNC(=O)C1(C)CCCN(C/C=C/c2ccccc2)C1 (centres undefined)	none
CCOC(=O)C1=CCN(S(=O)(=O)c2ccc(C)cc2)C1c1ccc(CC)cc1 (centres undefined)	none
COc1ccc(Oc2nnnn2-c2ccccc2)cc1	none
CCCCCCN1C[C@@H](n2cc(-c3ccc(F)cc3)nn2)[C@H](O)C[C@@H]1c1ccc(Cl)cc1	none
c1ccc(C2[C@H]3CN(CC4CCCCC4)[C@H](c4ccccc4)C34CC2(c2cccnc2)C4)cc1 (some centres undefined)	M1 antag 74.3
CC1(C)N=C(N)N=C(N)N1c1ccc(OCC(=O)N2CCOCC2)c(Cl)c1	none
COc1ccc(NS(=O)(=O)c2ccc(NC(=S)NCC3CCCO3)cc2)cc1 (centres undefined)	M5 antag 27
COCCNC(=O)C[C@H]1C[C@H]2c3cc(NS(=O)(=O)c4ccc(F)cc4)ccc3O[C@H]2[C@H](CO)O1	none
COc1ccccc1NC(=O)Cc1nnc(SCC(=O)NC2CCCCC2C)n1C (centres undefined)	M5 antag 31
Cn1cc(CN2CCC(n3nccc3NC(=O)CCOc3ccccc3)CC2)cn1	M5 antag 29.4
COC(=O)c1c(N)sc(C(C)=O)c1C	CHRM1 agonist 16
O=C(CN1CCCCCC1)NN(Cc1ccccc1)c1ccccc1	M1 antag 56
CCN(c1ccc(NC(=O)CSc2ccc3c(c2)OCCO3)cc1)C(C)C	M1 antag 81.5
CC(=O)OCCNc1cc(N2CCN(C)CC2)c2noc3c2c1C(=O)c1ccccc1-3	none
CCOC(=O)C(C(=O)OCC)c1cc(Br)c2noc3c2c1C(=O)c1ccccc1-3	M5 antag 33.5, M1 antag 35.4
COc1ccc(S(=O)(=O)Nc2nc3c(s2)CCCC3)cc1	M5 PAM 20
O=C(NCCc1c[nH]c2ccccc12)c1ccc([N+](=O)[O-])o1	none
CC(C)N(C(=O)COC(=O)c1cc(Cl)cc(Cl)c1N)C(C)C	M5 antag 27
c1ccc(C2[C@H]3CN(CC4CCCCC4)[C@H](c4ccccc4)C34CC2(c2ccccc2)C4)cc1 (some centres undefined)	none
COc1ccc(-c2csc(NC(=S)NC(=O)c3ccc4ccccc4c3)n2)cc1OC	M5 PAM 18.4
COc1ccc([C@@H]2C[C@H]3CN(c4ccccc4)C(=O)[C@]34CCCN24)c(OC)c1OC	none
CCN1C(=O)[C@@H]2[C@@H]3CN(S(=O)(=O)c4ccc(C)cc4)[C@@H](c4ccccc4F)[C@@H]3C(=O)C[C@@H]2C1=O	none
CCCCn1nnnc1C(c1ccc(OC)cc1)N1CCN(C/C=C/c2ccccc2)CC1 (centres undefined)	M1 antag 54.5
Cc1ccc(C(=O)Nc2nnc(COCCO)s2)cc1	none
C[C@]12CCC(=O)C=C1CCC1C2CC[C@@]2(C)C1CCC21OCCO1 (some centres undefined)	none
OCC1(Cc2cccc(C(F)(F)F)c2)CCN(Cc2cc(F)cc(F)c2)CC1	none
Cc1ccc(OC(C)C(=O)Nc2ccc(S(=O)(=O)Nc3nccs3)cc2)cc1 (centres undefined)	none
COc1cc(CN2CCN(C(c3ccccc3)c3ccccc3)CC2)cc(OC)c1OC	M1 antag 96.4
CCCCc1nc2n[nH]c(N)c2c2c1CCCC2	M5 PAM 22
Cc1ccc(-c2csc(N(CCCN3CCOCC3)C(=O)c3ccco3)n2)cc1	none
CC(=O)c1cccc(NC(=O)c2ccc(-c3c(C)noc3C)c3ccoc23)c1	none
Cc1cc2c(cc1C)-c1nnnn1C(N1CCCCC1)C(=O)N2 (centres undefined)	none (no result: CHRM1 PAM, M1 antag, CHRM1 agonist)
COc1ccc(CN(C(C)=O)c2cc(C)c([N+](=O)[O-])cc2OC)cc1OC	none
COc1cccc(C(C)(O)c2nc(-c3cccs3)cs2)c1 (centres undefined)	none
COc1ccccc1CNc1ncc(-c2ccccc2)n1C	none
CCOc1ccc(OCCC(=O)OCC(=O)Nc2ccc(C)c(S(=O)(=O)N3CCCCC3)c2)cc1	M5 antag 27.0
Cc1c(O)ccc2c(-c3ccccc3)cc(=O)oc12	none
Cc1cc(S(=O)(=O)Nc2ccc(C(=O)NC3CC3)cc2)ccc1F	none
COc1cc(NC(=O)C2(C)CCN2C(C)C)cc(OC)c1OC (centres undefined)	none
CCOC(=O)[C@]12CCC=C1N(Cc1ccco1)C(=O)[C@H](CC(=O)N1CCCC1)C2	none (no result: CHRM1 PAM, M1 antag, CHRM1 agonist)
CN(C)c1ccc(/C=N/n2c(-c3cccnc3)n[nH]c2=S)cc1	none
N#CCCN=C(NS(=O)(=O)c1ccccc1)c1ccccc1	CHRM1 PAM 28
Cc1nn(Cc2ccc(Cl)c(Cl)c2)c(C)c1NC(=O)c1cn(-c2ccccc2)nc1-c1ccccc1	M5 PAM 25
O=C(Nc1c(Cl)cc2c(c1Cl)Cc1cc([N+](=O)[O-])ccc1-2)C(Cl)Cl	none
Cc1ccc(Cl)cc1NC(=S)NCCCSC1CCCCC1	M1 antag 37
CCCOc1ccc(C(C(=O)OCCN(CC)CC)c2ccccc2)cc1 (centres undefined)	M5 antag 55, M1 antag 98
CCCNC(=O)c1cccc(COCC(F)(F)F)c1	M5 PAM 34

Screening results as filed in PubChem BioAssay.
